Article PMC6635418 (Current Drug Delivery, 2019)
Converted amounts (≈) assume the structure as drawn. Blank lines part the entries; values can stand above or below the compound they belong to.

Legend:
[1] = cited from earlier work
[2] = Pharmacokinetics of oral topotecan with or without chrysin formulations in rats; type: in vivo
Procedure, shortened: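 Male Sprague-Dawley rats (250-290 g), fasted 12 h, n=3 per group. Oral BCRP substrate (10 mg/kg in saline) given alone or with test compound, free or as solid dispersion (100 mg/kg equivalent in 0.5% methylcellulose/5% PEG). Femoral arterial plasma analysed by HPLC-fluorescence (ex 350/em 527 nm), 10-1000 ng/mL. Noncompartmental: trapezoidal AUC, observed Cmax/Tmax. ANOVA with Dunnett's test.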

[3] = system: breast cancer resistance protein (BCRP); conditions: read-out: IC50 against mitoxantrone efflux; BCRP inhibition; cited from earlier work
[4] = Solubility study in distilled water; type: physicochemical
Procedure, shortened: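 Each formulation, equivalent to 1 mg test compound, stirred in 1 mL distilled water at 600 rpm for 24 h at room temperature. Centrifuged at 13,000 rpm for 10 min and filtered through 0.45 µm. Filtrate diluted in ethanol and quantified by C18 HPLC-UV at 267 nm against a 0.5-20 µg/mL calibration. n=3, mean±SD.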

[5] = male, Sprague-Dawley, rat, plasma, po, 10 mg/kg

Structure (SMILES): CCCCCCCCCCCCOCCOCCOCCOCCO [Brij®L4, polyoxyethylene (4) lauryl ether]
- critical micelle concentration (CMC) [1]: 0.00097 %, w/v

- AUC [2, 5]: 578 ± 37.2 ng·h/mL
- Cmax [2, 5]: 109 ± 44.5 ng/mL
- Tmax [2, 5]: 1.3 ± 0.66 h
Structure (SMILES): CC[C@@]1(O)C(=O)OCc2c1cc1n(c2=O)Cc2cc3c(CN(C)C)c(O)ccc3nc2-1 [Control (Topotecan Only), topotecan]

- effect on oral exposure of topotecan ([2]; rats, oral, versus topotecan only): no effect
- solubility at 24 h [4]: 3.04 ± 0.19 µg/mL (≈ 11.9 µM)
Structure (SMILES): O=c1cc(-c2ccccc2)oc2cc(O)cc(O)c12 [chrysin (untreated drug), 5,7-dihydroxyflavone]
- IC50 [3]: 390 ± 130 nM
